Results as given in ChEMBL document CHEMBL1158482, “Dopamine D2, D3, and D4 selective phenylpiperazines as molecular probes to explore the origins of subtype specific receptor binding” (J Med Chem, 2009).
pKi: −log10 of the molar value.

Columns and labels:
Type in all cases: cell-based
D(4) dopamine receptor [1] = molecular target: T1, D(4) dopamine receptor (Homo sapiens, UniProt P21917); experiment: Displacement of [3H]spiperone from wild type human cloned dopamine D4 receptor expressed in HEK293 cells
T1 sequence (P21917 whole entry): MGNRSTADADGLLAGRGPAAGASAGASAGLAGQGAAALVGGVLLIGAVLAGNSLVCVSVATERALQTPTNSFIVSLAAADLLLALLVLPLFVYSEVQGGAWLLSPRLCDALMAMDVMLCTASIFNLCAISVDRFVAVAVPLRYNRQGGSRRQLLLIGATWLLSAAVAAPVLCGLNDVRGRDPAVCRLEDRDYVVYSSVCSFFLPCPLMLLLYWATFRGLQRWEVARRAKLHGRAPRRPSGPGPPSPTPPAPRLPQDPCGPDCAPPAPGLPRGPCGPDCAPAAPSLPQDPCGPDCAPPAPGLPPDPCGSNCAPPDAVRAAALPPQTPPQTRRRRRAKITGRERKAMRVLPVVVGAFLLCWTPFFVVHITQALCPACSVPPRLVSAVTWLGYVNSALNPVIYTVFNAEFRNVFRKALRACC

HEK293 [2] = experiment: Selectivity ratio of Ki for human cloned dopamine D2L receptor D3.32E mutant to Ki for wild type human cloned dopamine D2L receptor expressed in HEK293 cells
Outline: (§1)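 Wild-type or mutant receptor cDNA transiently transfected into HEK-293 cells, which were grown in MEM with 10% FBS at 37 °C and 5% CO2 and harvested 48 h after transfection. Membranes were homogenised and pelleted at 50000g. Competition against [3H]spiperone (0.1-0.7 nM final) used 20-200 μg/mL protein. Ki was derived from EC50, 2-18 independent experiments in triplicate. Ratios are mutant Ki over wild-type Ki.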

HEK293 [3] = experiment: Selectivity ratio of Ki for human cloned dopamine D2L receptor V2.61F mutant to Ki for wild type human cloned dopamine D2L receptor expressed in HEK293 cells; outline: as §1
HEK293 [4] = experiment: Selectivity ratio of Ki for human cloned dopamine D2L receptor L2.64F mutant to Ki for wild type human cloned dopamine D2L receptor expressed in HEK293 cells; outline: as §1
HEK293 [5] = experiment: Selectivity ratio of Ki for human cloned dopamine D2L receptor FV3.28,3.29LM mutant to Ki for wild type human cloned dopamine D2L receptor expressed in HEK293 cells; outline: as §1
HEK293 [6] = experiment: Selectivity ratio of Ki for human cloned dopamine D2L receptor V2.61F/FV3.28,3.29LM mutant to Ki for wild type human cloned dopamine D2L receptor expressed in HEK293 cells; outline: as §1
HEK293 [7] = experiment: Selectivity ratio of Ki for human cloned dopamine D2L receptor E181V/I183S mutant to Ki for wild type human cloned dopamine D2L receptor expressed in HEK293 cells; outline: as §1
HEK293 [8] = experiment: Selectivity ratio of Ki for human cloned dopamine D2L receptor H6.55A mutant to Ki for wild type human cloned dopamine D2L receptor expressed in HEK293 cells; outline: as §1
HEK293 [9] = experiment: Selectivity ratio of Ki for human cloned dopamine D2L receptor H6.55F mutant to Ki for wild type human cloned dopamine D2L receptor expressed in HEK293 cells; outline: as §1
HEK293 [10] = experiment: Selectivity ratio of Ki for human cloned dopamine D3 receptor D3.32E mutant to Ki for wild type human cloned dopamine D3 receptor expressed in HEK293 cells; outline: as §1
HEK293 [11] = experiment: Selectivity ratio of Ki for human cloned dopamine D3 receptor V2.61F mutant to Ki for wild type human cloned dopamine D3 receptor expressed in HEK293 cells; outline: as §1
HEK293 [12] = experiment: Selectivity ratio of Ki for human cloned dopamine D3 receptor L2.64F mutant to Ki for wild type human cloned dopamine D3 receptor expressed in HEK293 cells; outline: as §1
HEK293 [13] = experiment: Selectivity ratio of Ki for human cloned dopamine D3 receptor FV3.28,3.29LM mutant to Ki for wild type human cloned dopamine D3 receptor expressed in HEK293 cells; outline: as §1
HEK293 [14] = experiment: Selectivity ratio of Ki for human cloned dopamine D3 receptor V2.61F/FV3.28,3.29LM mutant to Ki for wild type human cloned dopamine D3 receptor expressed in HEK293 cells; outline: as §1
HEK293 [15] = experiment: Selectivity ratio of Ki for human cloned dopamine D3 receptor V180E/S182I mutant to Ki for wild type human cloned dopamine D3 receptor expressed in HEK293 cells; outline: as §1
HEK293 [16] = experiment: Selectivity ratio of Ki for human cloned dopamine D3 receptor H6.55A mutant to Ki for wild type human cloned dopamine D3 receptor expressed in HEK293 cells; outline: as §1
D(2) dopamine receptor [17] = molecular target: T2, D(2) dopamine receptor (Homo sapiens, UniProt P14416); experiment: Displacement of [3H]spiperone from human cloned dopamine D2L receptor expressed in CHO cells
T2 sequence (P14416 whole entry): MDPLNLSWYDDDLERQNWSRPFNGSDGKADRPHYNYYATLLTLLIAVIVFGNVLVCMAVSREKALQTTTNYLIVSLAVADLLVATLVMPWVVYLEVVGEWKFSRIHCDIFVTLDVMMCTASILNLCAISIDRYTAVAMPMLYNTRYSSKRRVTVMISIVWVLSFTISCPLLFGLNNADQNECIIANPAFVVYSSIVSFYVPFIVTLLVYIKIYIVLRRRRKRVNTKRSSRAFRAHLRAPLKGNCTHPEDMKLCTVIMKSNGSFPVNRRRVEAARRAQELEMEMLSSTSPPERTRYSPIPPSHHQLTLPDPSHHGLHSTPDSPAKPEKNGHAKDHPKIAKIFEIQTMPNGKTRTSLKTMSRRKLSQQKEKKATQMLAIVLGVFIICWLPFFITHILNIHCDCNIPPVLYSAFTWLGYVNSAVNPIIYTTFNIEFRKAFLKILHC

D(3) dopamine receptor [18] = molecular target: T3, D(3) dopamine receptor (Homo sapiens, UniProt P35462); experiment: Displacement of [3H]spiperone from human cloned dopamine D3 receptor expressed in CHO cells
T3 sequence (P35462 whole entry): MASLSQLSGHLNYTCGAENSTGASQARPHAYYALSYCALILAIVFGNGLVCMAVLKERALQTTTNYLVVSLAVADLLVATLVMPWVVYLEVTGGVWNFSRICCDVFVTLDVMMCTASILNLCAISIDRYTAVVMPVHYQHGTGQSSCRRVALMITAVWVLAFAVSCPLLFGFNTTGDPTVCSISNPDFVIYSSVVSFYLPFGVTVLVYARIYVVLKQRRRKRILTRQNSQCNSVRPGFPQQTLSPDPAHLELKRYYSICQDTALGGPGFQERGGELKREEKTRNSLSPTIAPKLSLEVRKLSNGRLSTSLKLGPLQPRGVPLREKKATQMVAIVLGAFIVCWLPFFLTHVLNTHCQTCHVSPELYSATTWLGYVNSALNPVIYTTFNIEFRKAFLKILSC

D(4) dopamine receptor [19] = molecular target: T1, D(4) dopamine receptor; experiment: Displacement of [3H]spiperone from human cloned dopamine D4 receptor expressed in CHO cells
Outline: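 Membranes from CHO cells stably expressing human D4 (Bmax 700-1800 fmol/mg). Curves fit by nonlinear regression, sigmoid model giving IC50 and slope; Ki ± SEM from 2-9 experiments in triplicate.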

CHO [20] = experiment: Selectivity ratio of Ki for human cloned dopamine D2L receptor to Ki for human cloned dopamine D3 receptor expressed in CHO cells
CHO [21] = experiment: Selectivity ratio of Ki for human cloned dopamine D2L receptor to Ki for human cloned dopamine D4 receptor expressed in CHO cells
D(2) dopamine receptor [22] = molecular target: T2, D(2) dopamine receptor; experiment: Displacement of [3H]spiperone from wild type human cloned dopamine D2L receptor expressed in HEK293 cells
[23] = Displacement of [3H]spiperone from human cloned dopamine D2L receptor D3.32E mutant expressed in HEK293 cells
Outline: (§2)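 Wild-type or mutant receptor cDNA transiently transfected into HEK-293 cells (CaHPO4 or TransIT-293), grown in MEM with 10% FBS at 37 °C, 5% CO2, harvested 48 h post-transfection. Membranes prepared by homogenization and spin at 50000g.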

[24] = Displacement of [3H]spiperone from human cloned dopamine D2L receptor V2.61F mutant expressed in HEK293 cells; outline: as §2
[25] = Displacement of [3H]spiperone from human cloned dopamine D2L receptor L2.64F mutant expressed in HEK293 cells; outline: as §2
[26] = Displacement of [3H]spiperone from human cloned dopamine D2L receptor FV3.28,3.29LM mutant expressed in HEK293 cells; outline: as §2
[27] = Displacement of [3H]spiperone from human cloned dopamine D2L receptor V2.61F/FV3.28,3.29LM mutant expressed in HEK293 cells; outline: as §2
D(2) dopamine receptor [28] = molecular target: D(2) dopamine receptor (Homo sapiens, UniProt P14416, E181V/I183S); experiment: Displacement of [3H]spiperone from human cloned dopamine D2L receptor E181V/I183S mutant expressed in HEK293 cells; outline: as §1
Chain of D(2) dopamine receptor (Homo sapiens, UniProt P14416, E181V/I183S) (P14416 whole entry E181V/I183S): as the sequence (P14416 whole entry) above, with E181V, I183S counted along it

[29] = Displacement of [3H]spiperone from human cloned dopamine D2L receptor H6.55A mutant expressed in HEK293 cells; outline: as §2
[30] = Displacement of [3H]spiperone from human cloned dopamine D2L receptor H6.55F mutant expressed in HEK293 cells; outline: as §2
D(3) dopamine receptor [31] = molecular target: T3, D(3) dopamine receptor; experiment: Displacement of [3H]spiperone from wild type human cloned dopamine D3 receptor expressed in HEK293 cells
D(3) dopamine receptor [32] = molecular target: D(3) dopamine receptor (Homo sapiens, UniProt P35462, D110E); experiment: Displacement of [3H]spiperone from human cloned dopamine D3 receptor D3.32E mutant expressed in HEK293 cells
Chain of D(3) dopamine receptor (Homo sapiens, UniProt P35462, D110E) (P35462 as listed by the source D110E): as the sequence (P35462 whole entry) above, with G9S, D110E counted along it

D(3) dopamine receptor [33] = molecular target: D(3) dopamine receptor (Homo sapiens, UniProt P35462, V87F); experiment: Displacement of [3H]spiperone from human cloned dopamine D3 receptor V2.61F mutant expressed in HEK293 cells
Chain of D(3) dopamine receptor (Homo sapiens, UniProt P35462, V87F) (P35462 as listed by the source V87F): as the sequence (P35462 whole entry) above, with G9S, V87F counted along it

D(3) dopamine receptor [34] = molecular target: T3, D(3) dopamine receptor; experiment: Displacement of [3H]spiperone from human cloned dopamine D3 receptor L2.64F mutant expressed in HEK293 cells
D(3) dopamine receptor [35] = molecular target: T3, D(3) dopamine receptor; experiment: Displacement of [3H]spiperone from human cloned dopamine D3 receptor FV3.28,3.29LM mutant expressed in HEK293 cells
D(3) dopamine receptor [36] = molecular target: D(3) dopamine receptor (Homo sapiens, UniProt P35462, F106L/V107M/V87F); experiment: Displacement of [3H]spiperone from human cloned dopamine D3 receptor V2.61F/FV3.28,3.29LM mutant expressed in HEK293 cells
Chain of D(3) dopamine receptor (Homo sapiens, UniProt P35462, F106L/V107M/V87F) (P35462 as listed by the source V87F/F106L/V107M): as the sequence (P35462 whole entry) above, with G9S, V87F, F106L, V107M counted along it

D(3) dopamine receptor [37] = molecular target: D(3) dopamine receptor (Homo sapiens, UniProt P35462, S182I/V180E); experiment: Displacement of [3H]spiperone from human cloned dopamine D3 receptor V180E/S182I mutant expressed in HEK293 cells
Chain of D(3) dopamine receptor (Homo sapiens, UniProt P35462, S182I/V180E) (P35462 as listed by the source V180E/S182I): as the sequence (P35462 whole entry) above, with G9S, V180E, S182I counted along it

D(3) dopamine receptor [38] = molecular target: D(3) dopamine receptor (Homo sapiens, UniProt P35462, H349A); experiment: Displacement of [3H]spiperone from human cloned dopamine D3 receptor H6.55A mutant expressed in HEK293 cells
Chain of D(3) dopamine receptor (Homo sapiens, UniProt P35462, H349A) (P35462 as listed by the source H349A): as the sequence (P35462 whole entry) above, with G9S, H349A counted along it

Row | SMILES | pKi (D(4) dopamine receptor [1]) | Ratio Ki (HEK293 [2]) | Ratio Ki (HEK293 [3]) | Ratio Ki (HEK293 [4]) | Ratio Ki (HEK293 [5]) | Ratio Ki (HEK293 [6]) | Ratio Ki (HEK293 [7]) | Ratio Ki (HEK293 [8]) | Ratio Ki (HEK293 [9]) | Ratio Ki (HEK293 [12]) | Ratio Ki (HEK293 [13]) | Ratio Ki (HEK293 [14]) | Ratio Ki (HEK293 [15]) | Ratio Ki (HEK293 [16]) | pKi [23] | pKi [24] | pKi [25] | pKi [26] | pKi [29] | pKi [30] | other results
1 | COc1ccccc1N1CCN(Cc2cc3ccccn3n2)CC1 | 8.64 | 4.4 | 0.27 | 1.8 | 0.13 | 0.15 | 10.5 | 0.18 | 1.2 | 0.9 | 0.06 | 0.07 | 0.44 | 0.08 | 5.82 | 7.03 | 6.21 | 7.34 | 7.20 | 6.23 | Ratio Ki (HEK293 [10]): 0.9; Ratio Ki (HEK293 [11]): 3; pKi (D(2) dopamine receptor [17]): 6.55; pKi (D(3) dopamine receptor [18]): 5.92; pKi (D(4) dopamine receptor [19]): 8.92; Ratio Ki (CHO [20]): 0.23; Ratio Ki (CHO [21]): 230; pKi (D(2) dopamine receptor [22]): 6.46; pKi [27]: 7.27; pKi (D(2) dopamine receptor [28]): 5.44; pKi (D(3) dopamine receptor [31]): 6.11; pKi (D(3) dopamine receptor [32]): 6.17; pKi (D(3) dopamine receptor [33]): 5.64; pKi (D(3) dopamine receptor [34]): 6.14; pKi (D(3) dopamine receptor [35]): 7.36; pKi (D(3) dopamine receptor [36]): 7.29; pKi (D(3) dopamine receptor [37]): 6.47; pKi (D(3) dopamine receptor [38]): 7.21
2 | CSc1ccccc1N1CCN(CCCCNC(=O)c2cc3ccccn3n2)CC1 | 6.51 | 34 | 3.4 | 3 | 1.8 | 0.7 | 3.4 | 0.3 | 4.3 | 66 | 36 | 80 | 1.5 | 1.3 | 5.89 | 6.89 | 6.92 | 7.19 | 7.96 | 6.80 | pKi (D(2) dopamine receptor [17]): 7.80; pKi (D(3) dopamine receptor [18]): 9.46; pKi (D(4) dopamine receptor [19]): 7.19; Ratio Ki (CHO [20]): 46; Ratio Ki (CHO [21]): 0.25; pKi (D(2) dopamine receptor [22]): 7.43; pKi (D(2) dopamine receptor [28]): 6.89; pKi (D(3) dopamine receptor [31]): 6.80; pKi (D(3) dopamine receptor [32]): 9.30; pKi (D(3) dopamine receptor [33]): 6.64; pKi (D(3) dopamine receptor [34]): 7.24; pKi (D(3) dopamine receptor [35]): 7.48; pKi (D(3) dopamine receptor [36]): 7.74; pKi (D(3) dopamine receptor [37]): 7.40; pKi (D(3) dopamine receptor [38]): 9.12
3 | COc1ccccc1N1CCN(CCCCNC(=O)c2cc3ccccn3n2)CC1 |  |  |  |  |  |  |  |  |  |  |  |  |  |  | 5.46 | 6.04 | 6.03 | 6.66 | 7.68 | 6.47 | pKi [27]: 6.92
4 | Clc1ccc(N2CCN(Cc3cc4ccccn4n3)CC2)cc1 | 8.17 | 2.2 | 0.53 | 0.89 | 0.13 | 0.03 | 19 | 0.14 | 0.7 | 0.19 | 0.09 | 0.009 | 0.31 | 0.005 | 5.29 | 5.92 | 5.70 | 6.52 | 6.49 | 5.80 | Ratio Ki (HEK293 [10]): 1.4; Ratio Ki (HEK293 [11]): 1.1; Ratio Ki (CHO [20]): 0.64; Ratio Ki (CHO [21]): 1500; pKi (D(2) dopamine receptor [22]): 5.64; pKi [27]: 7.18; pKi (D(2) dopamine receptor [28]): 4.33; pKi (D(3) dopamine receptor [31]): 5.08; pKi (D(3) dopamine receptor [32]): 4.92; pKi (D(3) dopamine receptor [33]): 5.04; pKi (D(3) dopamine receptor [34]): 5.80; pKi (D(3) dopamine receptor [35]): 6.14; pKi (D(3) dopamine receptor [36]): 7.12; pKi (D(3) dopamine receptor [37]): 5.60; pKi (D(3) dopamine receptor [38]): 7.34
